Results as given in ChEMBL document CHEMBL1125657 (J Med Chem, 1991).

Columns and labels:
[1] = test system: Kappa-type opioid receptor; experiment: Compound was tested for antagonist activity against kappa opioid receptor on electrically stimulated guinea pig ileal longitudinal muscle myenteric plexus (GPI) at 100 nM using EK as agonist ligand.; assay type: functional
Outline: (§1)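 Electrically stimulated guinea pig ileal longitudinal muscle was used for μ agonists (M, DAMGO) and κ agonists (EK, U50488H). Mouse vas deferens was used for δ agonists (DADLE, DPDPE). Antagonist at 100 nM unless specified, preincubated 15 min. Agonist concentration-response curves were run without and then with antagonist in the same tissue, giving IC50s. Ke = [antagonist]/(IC50 ratio − 1).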

[2] = target: Kappa-type opioid receptor (Cavia porcellus) (UniProt P41144); experiment: Binding affinity of compound was measured against Opioid receptor kappa 1 on electrically stimulated guinea pig ileal longitudinal muscle myenteric plexus (GPI) at 100 nM preparation using EK as agonist; outline: as §1
Kappa-type opioid receptor (Cavia porcellus), sequence (P41144 whole entry): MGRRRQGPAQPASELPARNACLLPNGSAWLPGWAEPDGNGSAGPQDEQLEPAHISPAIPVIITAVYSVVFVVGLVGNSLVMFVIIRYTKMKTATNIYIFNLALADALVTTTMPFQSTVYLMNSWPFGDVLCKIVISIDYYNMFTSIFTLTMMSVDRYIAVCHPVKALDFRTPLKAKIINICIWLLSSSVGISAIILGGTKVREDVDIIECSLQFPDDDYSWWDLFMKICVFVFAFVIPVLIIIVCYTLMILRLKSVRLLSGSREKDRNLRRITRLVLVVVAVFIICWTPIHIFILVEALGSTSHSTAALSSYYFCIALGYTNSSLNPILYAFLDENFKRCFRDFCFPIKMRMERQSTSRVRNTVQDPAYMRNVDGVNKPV

[3] = target: Mu-type opioid receptor (Cavia porcellus) (UniProt P97266); experiment: Binding affinity of compound was measured against Opioid receptor mu 1 on electrically stimulated guinea pig ileal longitudinal muscle myenteric plexus (GPI)at 100 nM preparation using M as agonist; outline: as §1
Mu-type opioid receptor (Cavia porcellus), sequence (P97266 whole entry): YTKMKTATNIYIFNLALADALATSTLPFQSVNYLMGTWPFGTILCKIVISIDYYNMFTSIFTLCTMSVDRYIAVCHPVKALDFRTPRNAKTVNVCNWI

[4] = target: Delta-type opioid receptor (Mus musculus) (UniProt P32300); experiment: Maximal inhibition of compound was measured on Mouse vas deferens(MVD) preparation; assay type: functional
Delta-type opioid receptor (Mus musculus), sequence (P32300 whole entry): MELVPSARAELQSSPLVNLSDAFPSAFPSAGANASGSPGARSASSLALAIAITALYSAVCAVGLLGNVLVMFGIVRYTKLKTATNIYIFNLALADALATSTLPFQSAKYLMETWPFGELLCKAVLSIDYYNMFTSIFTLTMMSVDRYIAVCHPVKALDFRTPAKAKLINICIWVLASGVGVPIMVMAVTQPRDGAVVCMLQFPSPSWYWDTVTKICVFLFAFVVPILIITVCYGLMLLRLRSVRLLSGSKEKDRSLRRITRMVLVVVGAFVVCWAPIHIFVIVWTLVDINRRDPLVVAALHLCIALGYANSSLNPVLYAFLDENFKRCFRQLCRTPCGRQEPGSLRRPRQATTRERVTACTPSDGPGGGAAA
Outline: (§2)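 Agonist activity at 1 μM on electrically stimulated guinea pig ileum and mouse vas deferens preparations. Maximal inhibition or stimulation was recorded, averaged over three determinations.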

[5] = target: Mu-type opioid receptor (Cavia porcellus) (UniProt P97266); experiment: Maximal inhibition of compound was measured on guinea pig ileal longitudinal muscle (GPI) preparation at 1 uM concentration; assay type: functional, tissue-based; settings: Muscle tissue; outline: as §2
[6] = Compound was tested for antagonist activity against Opioid receptor delta 1 in mouse vas deferens (MVD) smooth muscle preparation at 100 nM using DADLE as agonist; assay type: functional; outline: as §1
[7] = target: Mu-type opioid receptor (Homo sapiens) (UniProt P35372); experiment: Compound was tested for antagonist activity against mu opioid receptor on electrically stimulated guinea pig ileal longitudinal muscle myenteric plexus (GPI) at 100 nM using M as agonist ligand. IC50; assay type: functional; outline: as §1
Mu-type opioid receptor (Homo sapiens), sequence (P35372 whole entry): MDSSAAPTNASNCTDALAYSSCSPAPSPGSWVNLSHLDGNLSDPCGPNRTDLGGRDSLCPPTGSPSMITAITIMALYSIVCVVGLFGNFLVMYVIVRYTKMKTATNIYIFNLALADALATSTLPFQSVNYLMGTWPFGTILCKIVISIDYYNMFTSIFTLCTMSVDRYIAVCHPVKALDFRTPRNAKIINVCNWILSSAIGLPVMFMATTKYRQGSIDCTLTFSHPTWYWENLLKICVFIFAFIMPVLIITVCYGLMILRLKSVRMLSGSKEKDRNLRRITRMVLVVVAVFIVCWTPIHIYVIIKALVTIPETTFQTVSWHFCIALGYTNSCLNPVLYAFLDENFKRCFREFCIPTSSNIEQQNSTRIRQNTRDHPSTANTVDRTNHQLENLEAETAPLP

[8] = target: Delta-type opioid receptor (Mus musculus) (UniProt P32300); experiment: Binding affinity of compound was measured against Opioid receptor delta 1 in mouse vas deferens (MVD) smooth muscle preparation at 100 nM using DADLE as standard agonist; outline: as §1
[9] = target: Opioid receptors; mu & kappa (Homo sapiens) (UniProt P41145+P35372); experiment: Ki ratio measured as the ke values of mu receptor/kappa receptor from guinea pig brain membranes.
Opioid receptors; mu & kappa (Homo sapiens), sequence (P35372 whole entry, looked up): as the sequence (P35372 whole entry) above
Opioid receptors; mu & kappa (Homo sapiens), sequence (P41145 whole entry, looked up): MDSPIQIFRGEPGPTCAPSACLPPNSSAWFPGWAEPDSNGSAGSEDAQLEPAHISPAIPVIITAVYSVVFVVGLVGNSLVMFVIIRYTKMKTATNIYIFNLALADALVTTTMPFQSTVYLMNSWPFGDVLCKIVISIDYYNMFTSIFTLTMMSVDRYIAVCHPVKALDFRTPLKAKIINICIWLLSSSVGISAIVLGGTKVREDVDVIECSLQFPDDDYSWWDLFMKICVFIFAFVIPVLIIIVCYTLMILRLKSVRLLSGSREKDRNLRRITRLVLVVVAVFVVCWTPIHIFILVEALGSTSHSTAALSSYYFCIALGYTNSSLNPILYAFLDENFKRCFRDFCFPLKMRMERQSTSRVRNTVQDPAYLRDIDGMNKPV

[10] = target: T1, Kappa-type opioid receptor (Cavia porcellus, UniProt P41144); experiment: Binding affinity against Opioid receptor kappa 1 was measured in the guinea pig brain membranes using [3H]EK in the presence of 1 uM unlabeled DAMGO as radioligand; assay type: cell membranes, Membrane
T1 sequence (P41144 whole entry): as the sequence (P41144 whole entry) above
Outline: (§3)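 Guinea pig brain membranes, using a modified version of a published method. μ sites were labelled with [³H]DAMGO. κ sites were labelled with [³H]EK plus 1 μM unlabeled DAMGO. δ sites were labelled with [³H]DADLE plus 1 μM unlabeled DAMGO. Ki values were derived by displacement.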

Mu-type opioid receptor [11] = target: T2, Mu-type opioid receptor (Cavia porcellus, UniProt P97266); experiment: Binding affinity against Opioid receptor mu 1 was measured in the guinea pig brain membranes using [3H]DAMGO as radioligand; assay type: cell membranes, Membrane; outline: as §3
T2 sequence (P97266 whole entry): as the sequence (P97266 whole entry) above

[12] = target: Delta-type opioid receptor (Mus musculus) (UniProt P32300); experiment: Binding affinity of compound was measured against Opioid receptor delta 1 in mouse vas deferens (MVD) smooth muscle preparation at 100 nM using DPDPE as standard agonist; outline: as §1
Mu-type opioid receptor [13] = target: T2, Mu-type opioid receptor; experiment: (§4) Binding affinity of compound was measured against Opioid receptor mu 1 on electrically stimulated guinea pig ileal longitudinal muscle myenteric plexus (GPI)at 100 nM preparation using DAMGO as agonist; outline: as §1
[14] = target: Kappa-type opioid receptor (Homo sapiens) (UniProt P41145); experiment: Compound was tested for antagonist activity against kappa opioid receptor on electrically stimulated guinea pig ileal longitudinal muscle myenteric plexus (GPI) at 100 nM using U-50,488H as agonist ligand.; assay type: functional; outline: as §1
Kappa-type opioid receptor (Homo sapiens), sequence (P41145 whole entry): as the sequence (P41145 whole entry, looked up) above

[15] = target: Mu-type opioid receptor (Cavia porcellus) (UniProt P97266); experiment: as §4; outline: as §1
Mus musculus [16] = experiment: Compound was tested for antagonism of the antinociceptive effect of U-50, 488H opioid agonist, sc in mice in an acetic acid writhing assay in a control group; assay type: functional
Outline: (§5)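 Mouse acetic acid writhing assay. Antagonist was given icv at 100 nmol in 5 μL saline, timed so its 60-min peak effect fell at the centre of the observation period. Agonists (M, EK, U50488H) were given sc at four dose levels to control and treated mice. ED50 ratio = treated ED50 / control ED50.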

Mus musculus [17] = experiment: Compound was tested for antagonism of the antinociceptive effect of M opioid agonist, sc in mice in an acetic acid writhing assay in a control group; assay type: functional; outline: as §5
[18] = target: T1, Kappa-type opioid receptor; experiment: (§6) Binding affinity of compound was measured against Opioid receptor kappa 1 on electrically stimulated guinea pig ileal longitudinal muscle myenteric plexus (GPI) at 100 nM preparation using U-50,488H as agonist; outline: as §1
[19] = target: Mu-type opioid receptor (Homo sapiens) (UniProt P35372); experiment: Compound was tested for antagonist activity against mu opioid receptor on electrically stimulated guinea pig ileal longitudinal muscle myenteric plexus (GPI) at 100 nM using DAMGO as agonist ligand.; assay type: functional; outline: as §1
Mus musculus [20] = experiment: Compound was tested for antagonism of the antinociceptive effect of U-50, 488H opioid agonist, sc in mice in an acetic acid writhing assay in a treated group(icv with 100 nmol of 2.HCl in 5 microL of saline); assay type: functional; outline: as §5
Mus musculus [21] = experiment: Compound was tested for antagonism of the antinociceptive effect of M opioid agonist, sc in mice in an acetic acid writhing assay in a treated group(icv with 100 nmol of 2.HCl in 5 microL of saline); assay type: functional; outline: as §5
[22] = target: Kappa-type opioid receptor (Cavia porcellus) (UniProt P41144); experiment: as §6; outline: as §1
Mus musculus [23] = experiment: Compound was tested for antagonism of the antinociceptive effect of EK opioid agonist, sc in mice in an acetic acid writhing assay in a control group; assay type: functional; outline: as §5
Mus musculus [24] = experiment: compound was tested for antagonism of the antinociceptive effect of EK opioid agonist, sc in mice in an acetic acid writhing assay in a treated group(icv with 100 nmol of 2.HCl in 5 microL of saline); assay type: functional; outline: as §5
[25] = target: Mu-type opioid receptor (Homo sapiens) (UniProt P35372); experiment: Compound was tested for antagonist activity against mu opioid receptor on electrically stimulated guinea pig ileal longitudinal muscle myenteric plexus (GPI) at 100 nM using M as agonist ligand.; assay type: functional; outline: as §1

Row | SMILES | Ratio [1] | Ke [2] [nM] | Ke [3] [nM] | Activity [4] | Activity [5] | Ratio [6] | Ratio [7] | Ke [8] [nM] | Ratio [9] | Ki [10] [nM] | Ki (Mu-type opioid receptor [11]) [nM] | Ki (Mu-type opioid receptor [13]) [nM] | Ke [15] [nM] | Ki [18] [nM] | Ke [22] [nM] | also measured
1 | O=C1C(=Cc2ccccc2)C[C@@]2(O)[C@H]3Cc4ccc(O)c5c4[C@@]2(CCN3CC2CC2)[C@H]1O5 | 2 | 100 | 8.3 | -35 | -8 | 35 | 13.1 | 2.9 | – | – | – | – | – | – | – | –
2 | Cn1c2c(c3c1[C@@H]1Oc4c(O)ccc5c4[C@@]14CCN(CC1CC1)[C@H](C5)[C@]4(O)C3)C[C@@]1(O)[C@H]3Cc4ccc(O)c5c4[C@@]1(CCN3CC1CC1)[C@H]2O5 [BINALTORPHIMINE] | – | – | – | – | – | – | – | – | 44 | 0.41 | 18 | – | – | – | – | –
3 | Oc1ccc2c3c1O[C@H]1C(SSC4=CC[C@@]5(O)[C@H]6Cc7ccc(O)c8c7[C@@]5(CCN6CC5CC5)[C@H]4O8)=CC[C@@]4(O)[C@@H](C2)N(CC2CC2)CC[C@]314 | 9.7 | 3.5 | 2.2 | 15 | 40 | 8.6 | 14.6 | 13.2 | – | – | – | – | – | – | – | –
4 | Oc1ccc2c3c1O[C@H]1c4sc5c(c4C[C@@]4(O)[C@@H](C2)N(CC2CC2)CC[C@]314)C[C@@]1(O)[C@H]2Cc3ccc(O)c4c3[C@@]1(CCN2CC1CC1)[C@H]5O4 | 39 | 2.6 | 41 | -26 | -17 | 4 | 3.5 | 33 | – | – | – | 189 | > 103 | 1.4 | 3.1 | Ke [12]: > 556 nM; Ratio [14]: 33; ED50 (Mus musculus [16]): 1.5 mg/kg; ED50 (Mus musculus [17]): 0.91 mg/kg; Ratio [19]: 1.9; ED50 (Mus musculus [20]): 11.2 mg/kg; ED50 (Mus musculus [21]): 5.4 mg/kg; ED50 (Mus musculus [23]): 0.038 mg/kg; ED50 (Mus musculus [24]): 0.13 mg/kg
5 | Oc1ccc2c3c1O[C@H]1c4[nH]c5c(c4C[C@@]4(O)[C@@H](C2)N(CC2CC2)CC[C@]314)C[C@@]1(O)[C@H]2Cc3ccc(O)c4c3[C@@]1(CCN2CC1CC1)[C@H]5O4 [NORBINALTORPHIMINE] | – | 0.55 | 14 | 16 | 14 | – | – | 10.6 | – | – | – | 47 | 22 | 0.26 | 0.21 | –
6 | Oc1ccc2c3c1O[C@H]1C4=C(C[C@@]5(O)[C@@H](C2)N(CC2CC2)CC[C@]315)C(c1ccccc1)C1=C(O4)[C@@H]2Oc3c(O)ccc4c3[C@@]23CCN(CC2CC2)[C@H](C4)[C@]3(O)C1 | 39 | 2.6 | 39 | 9 | -24 | 3.8 | – | 36 | 11 | 10 | 29 | – | – | – | – | Ratio [25]: 3.6
